{"data": "Published values collected from several papers", "target": "Mitogen-activated protein kinase kinase kinase 5 (MAP3K5, Homo sapiens, UniProt Q99683)", "Sequence (Q99683 1-1374, as in one of the studies)": "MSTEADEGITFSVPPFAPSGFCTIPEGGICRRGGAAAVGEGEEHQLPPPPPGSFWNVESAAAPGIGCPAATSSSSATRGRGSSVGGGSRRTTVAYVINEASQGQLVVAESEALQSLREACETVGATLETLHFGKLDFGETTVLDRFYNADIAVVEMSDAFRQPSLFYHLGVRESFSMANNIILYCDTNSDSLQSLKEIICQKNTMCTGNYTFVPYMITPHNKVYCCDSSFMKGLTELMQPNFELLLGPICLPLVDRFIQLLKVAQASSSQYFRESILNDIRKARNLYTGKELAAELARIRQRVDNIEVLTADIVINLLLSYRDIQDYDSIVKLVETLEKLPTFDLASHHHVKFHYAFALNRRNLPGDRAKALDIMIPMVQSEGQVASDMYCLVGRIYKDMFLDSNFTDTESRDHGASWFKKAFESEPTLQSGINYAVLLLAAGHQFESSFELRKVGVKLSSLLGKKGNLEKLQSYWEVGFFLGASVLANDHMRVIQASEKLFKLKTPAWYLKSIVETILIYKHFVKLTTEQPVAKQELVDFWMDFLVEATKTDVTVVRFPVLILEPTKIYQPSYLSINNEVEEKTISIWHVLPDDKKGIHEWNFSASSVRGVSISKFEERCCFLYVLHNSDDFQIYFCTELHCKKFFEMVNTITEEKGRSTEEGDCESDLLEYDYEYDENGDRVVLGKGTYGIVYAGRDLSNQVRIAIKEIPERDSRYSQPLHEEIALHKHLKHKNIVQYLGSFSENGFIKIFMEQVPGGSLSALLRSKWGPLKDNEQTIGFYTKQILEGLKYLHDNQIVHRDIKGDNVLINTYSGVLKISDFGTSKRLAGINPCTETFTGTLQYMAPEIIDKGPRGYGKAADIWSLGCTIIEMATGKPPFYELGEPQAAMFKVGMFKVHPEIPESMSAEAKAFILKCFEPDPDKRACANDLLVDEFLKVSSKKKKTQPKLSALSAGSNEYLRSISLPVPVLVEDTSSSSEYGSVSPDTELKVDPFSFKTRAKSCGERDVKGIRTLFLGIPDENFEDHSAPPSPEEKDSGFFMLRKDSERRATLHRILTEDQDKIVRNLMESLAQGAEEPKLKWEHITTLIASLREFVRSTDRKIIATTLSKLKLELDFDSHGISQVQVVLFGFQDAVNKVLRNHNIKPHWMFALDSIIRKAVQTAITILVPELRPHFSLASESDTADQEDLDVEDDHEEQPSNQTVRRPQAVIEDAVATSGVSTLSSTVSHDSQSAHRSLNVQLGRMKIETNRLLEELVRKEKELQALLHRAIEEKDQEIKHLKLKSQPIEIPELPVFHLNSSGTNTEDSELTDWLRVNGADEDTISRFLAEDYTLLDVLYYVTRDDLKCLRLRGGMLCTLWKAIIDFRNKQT", "note": "Compare with care: the assays were run in different laboratories."}
{"SMILES": "Cc1noc([C@H]2C[C@@H](c3ccc(C(F)(F)F)cc3)CN(C(=O)N3CCS(=O)(=O)C3)C2)n1", "test": "cell-free assay, competition with immobilised ligand", "conditions": "1 µM", "endpoint": "remaining binding", "result": "100%"}
{"SMILES": "CC/C(=N\\NC(=O)NCc1cccc(O)c1)c1ccc(O)c(C)c1O", "test": "enzyme activity, inhibitor", "conditions": "0.1 µM", "endpoint": "inhibition", "result": "4%"}
{"SMILES": "CNC(=O)Nc1ccc2c(c1)[C@@]1(CC2)OC(=O)N(CC(=O)N(Cc2ccc(F)cc2)[C@@H](C)C(F)(F)F)C1=O", "test": "cell-free assay, competition with immobilised ligand", "conditions": "1 µM", "endpoint": "remaining binding", "result": "100%"}
{"SMILES": "CCCS(=O)(=O)Nc1ccc(F)c(C(=O)c2c[nH]c3ncc(-c4ccc(Cl)cc4)cc23)c1F", "test": "enzyme activity, inhibitor", "conditions": "1 µM", "endpoint": "inhibition", "result": "< 10%"}
{"SMILES": "CC1=C(C#N)[C@@H](c2ccc3[nH]nc(C)c3c2)C(C#N)=C(c2ccc(Cl)cc2)N1", "test": "cell-free assay, competition with immobilised ligand", "conditions": "1 µM", "endpoint": "remaining binding", "result": "100%"}
{"SMILES": "Cn1c(=O)n(-c2ccc(C(C)(C)C#N)cc2)c2c3cc(-c4cnc5ccccc5c4)ccc3ncc21", "test": "enzyme activity, inhibitor", "conditions": "10 µM", "endpoint": "remaining activity", "result": "106%"}
{"SMILES": "CCC1(CC)NC(=O)c2c(c3ccc(Cl)c(Cl)c3n2C)C1C#N (stereo not shown)", "test": "thermal stability, DSF", "conditions": "10 µM", "endpoint": "ΔTm", "result": "0.7 °C"}
{"SMILES": "COc1cc(Nc2cnc(C#N)c(O[C@H](C)CN(C)C)n2)ncc1-c1cnn(C)c1", "test": "enzyme activity, inhibitor, radiometric", "conditions": "10 µM", "endpoint": "remaining activity", "result": "67%"}
{"SMILES": "CNC(=O)c1cc(Oc2ccc(NC(=O)Nc3ccc(Cl)c(C(F)(F)F)c3)cc2)ccn1", "test": "enzyme activity, inhibitor", "conditions": "10 µM", "endpoint": "inhibition", "result": "9%"}
{"SMILES": "CCOc1cc(-c2nncn2C)ccc1Nc1ncc2cc(C)nc(NCC(C)(C)C)c2n1", "test": "cell-free assay, TR-FRET", "conditions": "1 µM", "endpoint": "inhibition", "result": "≤ 15%"}
{"SMILES": "CCN(CC)c1ccc(C2=NNC(=O)CC2C)cc1[N+](=O)[O-] (stereo not shown)", "test": "enzyme activity, inhibitor", "conditions": "10 µM", "endpoint": "remaining activity", "result": "101%"}
{"SMILES": "CN1CC(Oc2cnc(C#N)cc2-c2ccn3nc(NC(=O)C4CC4)cc3c2)C1", "test": "enzyme activity, inhibitor", "conditions": "1 µM", "endpoint": "inhibition", "result": "-2%"}
{"SMILES": "O=C(Nc1cnn(-c2csc(C(=O)NC3COC3)c2)c1)Nc1ccccc1Cl", "test": "enzyme activity, inhibitor", "conditions": "5 µM", "endpoint": "remaining activity", "result": "91.2%"}
{"SMILES": "CN(C(=O)c1ccccc1)c1cc(N(C)c2ccc3c(c2)CCc2ccc(C(=O)NCCN4CCOCC4)cc2C3=O)ccc1F", "test": "cell-free assay, competition with immobilised ligand", "conditions": "1 µM", "endpoint": "remaining binding", "result": "100%"}
{"SMILES": "FC(F)(F)Oc1cccc(-c2cnc3ccc(-c4ccncc4)nn23)c1", "test": "enzyme activity, inhibitor, radiometric", "conditions": "5 µM", "endpoint": "activity vs control", "result": "104%"}
{"SMILES": "COc1ccc2c(c1)O[C@H](c1ccc(OC)c(OC)c1)C[C@@H]2NC(=O)C1(c2ccc3c(c2)OC(F)(F)O3)CC1", "test": "cell-free assay, competition with immobilised ligand", "conditions": "1 µM", "endpoint": "remaining binding", "result": "100%"}
{"SMILES": "Cc1ccc(C(=O)Nc2ccc(CN3CCN(C)CC3)c(C(F)(F)F)c2)cc1C#Cc1cnc2cccnn12", "test": "enzyme activity, inhibitor", "conditions": "23.5 nM", "endpoint": "remaining activity", "result": "100%"}
{"SMILES": "N#CC1c2c([nH]c3c(Cl)c(Cl)ccc23)C(=O)NC12CCCCC2 (racemic)", "test": "thermal stability, DSF", "conditions": "10 µM", "endpoint": "ΔTm", "result": "0.6 °C"}
{"SMILES": "CCCOc1ccc(OC)c(F)c1C(=O)c1ccc(C(=O)N[C@@H]2CNC[C@H]2NC(=O)c2ccc3[nH]ncc3c2)cc1", "test": "enzyme activity, inhibitor", "conditions": "10 µM", "endpoint": "remaining activity", "result": "83%"}
{"SMILES": "Cc1ccc(Nc2nccc(N(C)c3ccc4c(C)n(C)nc4c3)n2)cc1S(N)(=O)=O", "test": "enzyme activity, inhibitor", "conditions": "10 µM", "endpoint": "inhibition", "result": "5%"}
{"SMILES": "Cn1c2c(c3ccc(Cl)c(Cl)c31)C(C#N)C1(CCNCC1)NC2=O (racemic)", "test": "thermal stability, DSF", "conditions": "10 µM", "endpoint": "ΔTm", "result": "0.1 °C"}
{"SMILES": "Cc1cc(NC(=O)c2cccc3cc(-c4cccc5[nH]nc(N)c45)ccc23)ccc1F", "test": "enzyme activity, inhibitor", "conditions": "0.1 µM", "endpoint": "activity vs control", "result": "109%"}
{"SMILES": "CN1CCC2(CC1)NC(=O)c1c(c3ccc(Cl)c(Cl)c3n1C)C2C#N (racemic)", "test": "thermal stability, DSF", "conditions": "10 µM", "endpoint": "ΔTm", "result": "0.3 °C"}
{"SMILES": "Cc1ccc(NC(=O)c2ccc(C)c(C(F)(F)F)c2)cc1C#Cc1nn(C2CCC(O)CC2)c2ncnc(N)c12 (stereo not shown)", "test": "cell-free assay", "conditions": "10 µM", "endpoint": "remaining signal", "result": "127%"}
{"SMILES": "CCN(CC)CCNC(=O)c1c(C)[nH]c(/C=C2\\C(=O)Nc3ccc(F)cc32)c1C", "test": "enzyme activity, inhibitor", "conditions": "10 µM", "endpoint": "inhibition", "result": "38%"}
{"SMILES": "CCN1CCN(Cc2ccc(NC(=O)c3ccc(C)c(Oc4ccnc5[nH]ccc45)c3)cc2C(F)(F)F)CC1", "test": "target engagement in cells, inhibitor, chemoproteomics", "system": "A-375", "conditions": "0.5 µM", "endpoint": "inhibition", "result": "-10.5%"}
{"SMILES": "CCCCNc1ncc2c(-c3ccc(F)cc3)nn(C[C@H]3CC[C@H](N)CC3)c2n1", "test": "target engagement in cells, inhibitor, chemoproteomics", "conditions": "20 mM", "endpoint": "inhibition", "result": "-10.7%"}
{"SMILES": "CCCCN(CCCC)C(=O)CN1C[C@H](c2cc(OC)c3c(c2)OCO3)[C@@H](C(=O)O)[C@@H]1CC(C)(C)CCC", "test": "cell-free assay, competition with immobilised ligand", "conditions": "1 µM", "endpoint": "remaining binding", "result": "100%"}
{"SMILES": "COc1cc(Cl)c(C(=O)N[C@@H](CN[C@H]2CC[C@@H](N)CC2)Cc2ccc(C#N)cc2)cc1-c1ccc(CN[C@H](C)c2ccc(C)cc2)o1", "test": "enzyme activity, inhibitor", "conditions": "1 µM", "endpoint": "remaining activity", "result": "94%"}
{"SMILES": "CC(C)(C)c1nc2c(s1)c1nc(N)ncc1c1ccc(NS(=O)(=O)c3c(F)cccc3F)c(F)c12", "test": "enzyme activity, inhibitor, radiometric", "conditions": "1 µM", "endpoint": "remaining activity", "result": "104%"}
{"SMILES": "C[S+]([O-])c1ccc(-c2nc(-c3ccncc3)c(-c3ccc(F)cc3)[nH]2)cc1 (stereo not shown)", "test": "cell-free assay", "conditions": "0.5 µM", "endpoint": "remaining signal", "result": "107%"}
{"SMILES": "Cn1c2c(Cl)c(Cl)ccc2c2cc(N)[nH]c(=O)c21", "test": "thermal stability, DSF", "conditions": "10 µM", "endpoint": "ΔTm", "result": "1.5 °C"}
{"SMILES": "CCN1CCN(Cc2ccc(NC(=O)c3ccc(C)c(/C=C/c4cnc5[nH]ccc5c4OC)c3)cc2C(F)(F)F)CC1", "test": "target engagement in cells, inhibitor, chemoproteomics", "system": "A-375", "conditions": "5 µM", "endpoint": "inhibition", "result": "-35.5%"}
{"SMILES": "CN(C)c1ncnc(-c2ccc3nc(Nc4cc(CN5CCN(C(=O)CC(F)(F)F)CC5)ccn4)[nH]c3c2)c1Cl", "test": "cell-free assay, competition with immobilised ligand", "conditions": "1 µM", "endpoint": "remaining binding", "result": "100%"}
{"SMILES": "N#CCCc1ccc2c(c1)-c1[nH]c3ccc([N+](=O)[O-])cc3c1CC(=O)N2", "test": "cell-free assay", "conditions": "0.5 µM", "endpoint": "remaining signal", "result": "101%"}
{"SMILES": "CC(C)CC(=O)N1CCc2nc(-c3ccc(Br)cc3)nc(N(C)Cc3ccccc3)c2C1", "test": "cell-free assay, competition with immobilised ligand", "conditions": "0.1 µM", "endpoint": "remaining binding", "result": "91%"}
{"SMILES": "CNCc1ccc(-c2cc(-c3nc(-c4ccc(S(=O)(=O)C(C)C)cc4)cnc3N)on2)cc1", "test": "enzyme activity, inhibitor", "conditions": "0.4 µM", "endpoint": "inhibition", "result": "0%"}
